{
  "source": "ChEMBL document CHEMBL3739303",
  "about": "“Targeting the Src Homology 2 (SH2) Domain of Signal Transducer and Activator of Transcription 6 (STAT6) with Cell-Permeable, Phosphatase-Stable Phosphopeptide Mimics Potently Inhibits Tyr641 Phosphorylation and Transcriptional Activity” (J Med Chem, 2015)",
  "key": {"[1]": {"target": "T1, Signal transducer and activator of transcription 1 (Mus musculus) (UniProt P42225)", "T1 sequence (whole entry)": "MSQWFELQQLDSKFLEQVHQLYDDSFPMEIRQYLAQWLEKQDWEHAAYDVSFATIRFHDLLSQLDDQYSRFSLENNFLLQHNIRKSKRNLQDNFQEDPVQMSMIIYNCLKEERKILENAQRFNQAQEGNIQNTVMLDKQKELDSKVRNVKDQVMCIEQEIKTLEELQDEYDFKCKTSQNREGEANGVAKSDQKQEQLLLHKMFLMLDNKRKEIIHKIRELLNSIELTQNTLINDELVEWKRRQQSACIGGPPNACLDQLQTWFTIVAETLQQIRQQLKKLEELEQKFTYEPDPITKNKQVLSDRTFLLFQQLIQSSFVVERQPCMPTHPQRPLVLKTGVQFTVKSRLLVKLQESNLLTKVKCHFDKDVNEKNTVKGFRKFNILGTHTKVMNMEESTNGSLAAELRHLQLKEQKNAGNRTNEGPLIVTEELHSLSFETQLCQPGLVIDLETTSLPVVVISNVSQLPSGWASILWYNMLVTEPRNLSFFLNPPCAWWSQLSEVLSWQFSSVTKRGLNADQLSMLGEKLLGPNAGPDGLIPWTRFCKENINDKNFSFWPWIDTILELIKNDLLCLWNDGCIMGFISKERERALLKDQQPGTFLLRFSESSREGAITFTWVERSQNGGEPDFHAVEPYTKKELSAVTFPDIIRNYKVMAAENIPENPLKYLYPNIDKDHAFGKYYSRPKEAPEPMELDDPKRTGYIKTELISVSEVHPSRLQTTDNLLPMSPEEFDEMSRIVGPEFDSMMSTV", "assay": "Inhibition of IL6-induced STAT1 phosphorylation at Y701 in CD4+ T lymphocytes isolated from C57BL/6J mouse preincubated for 2 hrs followed by activation with plate-bound anti-CD3/anti-CD28 and IL6 for 15 mins by Western blot analysis", "assay_type": "cell-based", "outline": "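CD4+ T cells from C57BL/6J mice, sorted by AutoMACS; activated 15 min with plate-bound anti-CD3 and/or anti-CD28 with IL-2, IL-6 or IL-4; lysed with protease inhibitors plus 10 mM NaF and 1 mM Na3VO4; Bradford-normalised immunoblots for pSTAT1 (Tyr701), pSTAT5 (Tyr694), pSTAT6 (Tyr641) and total STATs.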"}, "[2]": {"target": "T2, Signal transducer and activator of transcription 6 (Homo sapiens) (UniProt P42226)", "T2 sequence (whole entry)": "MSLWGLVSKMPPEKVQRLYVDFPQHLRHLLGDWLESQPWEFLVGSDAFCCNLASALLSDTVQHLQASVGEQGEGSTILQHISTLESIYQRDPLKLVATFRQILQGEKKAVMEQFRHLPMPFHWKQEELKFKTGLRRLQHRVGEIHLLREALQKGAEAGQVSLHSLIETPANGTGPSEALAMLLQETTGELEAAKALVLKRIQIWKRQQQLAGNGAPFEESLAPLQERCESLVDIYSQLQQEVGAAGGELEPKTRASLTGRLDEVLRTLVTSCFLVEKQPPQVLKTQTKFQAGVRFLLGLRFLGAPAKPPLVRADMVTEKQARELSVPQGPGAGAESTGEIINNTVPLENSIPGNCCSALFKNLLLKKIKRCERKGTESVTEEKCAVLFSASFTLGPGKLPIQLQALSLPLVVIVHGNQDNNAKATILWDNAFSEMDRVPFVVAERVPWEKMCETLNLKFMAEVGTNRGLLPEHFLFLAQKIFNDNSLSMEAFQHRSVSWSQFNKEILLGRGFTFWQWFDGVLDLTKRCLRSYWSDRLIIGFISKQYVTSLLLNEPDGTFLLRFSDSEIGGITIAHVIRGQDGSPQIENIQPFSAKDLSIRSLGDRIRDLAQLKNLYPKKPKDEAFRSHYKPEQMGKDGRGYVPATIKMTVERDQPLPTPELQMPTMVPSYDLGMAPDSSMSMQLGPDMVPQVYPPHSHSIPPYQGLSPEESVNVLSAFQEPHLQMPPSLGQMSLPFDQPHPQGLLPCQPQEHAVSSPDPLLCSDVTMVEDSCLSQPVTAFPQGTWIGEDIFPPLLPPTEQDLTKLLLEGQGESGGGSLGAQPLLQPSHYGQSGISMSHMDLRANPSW", "assay": "Inhibition of IL4-induced STAT6 phosphorylation in human MDA-MB-468 cells at 0.1 to 5 uM incubated for 2 hrs followed by stimulation with IL4 for 1 hr by Western blot assay", "assay_type": "cell-based", "outline": "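MDA-MB-468 breast cancer cells serum-starved, treated with prodrugs, then IL-4 stimulated; pSTAT6 read by Western blot.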"}},
  "note": "Activity calls are given as the source filed them. No cut-off for these calls is given here.",
  "data": [
    {"smiles": "C/C(=C\\C(=O)N[C@H](C(=O)N1CCC[C@H]1C(=O)N(C)c1ccccc1)C(C)(C)C)c1ccc(C(F)(F)P(=O)(OCOC(=O)C(C)(C)C)OCOC(=O)C(C)(C)C)cc1", "values": [
      {"measurement": "inhibition", "setting": "[1]", "result": "inactive"},
      {"measurement": "inhibition", "setting": "[2]", "result": "Active"}
    ]}
  ]
}
